Results pooled from the literature.
Compare with care: the assays were run in different laboratories.
PDE5A: cGMP-specific 3',5'-cyclic phosphodiesterase (PDE5A, Homo sapiens, UniProt O76074)
MALT1: Mucosa-associated lymphoid tissue lymphoma translocation protein 1 (MALT1, Homo sapiens, UniProt Q9UDY8)
HTR2A: 5-hydroxytryptamine receptor 2A (HTR2A, Homo sapiens, UniProt P28223)
EDNRA: Endothelin-1 receptor (EDNRA, Homo sapiens, UniProt P25101)

| SMILES | target | assay | conditions | inhibition |
| --- | --- | --- | --- | --- |
| CN(CCN1CCC(OC(=O)Nc2ccccc2-c2ccccc2)CC1)C(=O)c1ccc(CN2CCC(C(N)=O)CC2)cc1 | PDE5A | enzyme activity, inhibitor | 1 µM | 0% |
| Cn1cc(-c2cccc(N3CCc4c(sc5c4CC(C)(C)C5)C3=O)c2CO)cc(Nc2ccncn2)c1=O | Phosphatidylinositol 4-phosphate 3-kinase C2 domain-containing subunit beta (PIK3C2B, Homo sapiens, UniProt O00750) | enzyme activity, inhibitor | 1 µM | -3% |
| CN(C)C(=O)COC(=O)Cc1ccc(OC(=O)c2ccc(NC(=N)N)cc2)cc1 | Caspase-6 (CASP6, Homo sapiens, UniProt P55212) | enzyme activity, inhibitor | 10 µM | 3% |
| CC(C)Cn1cnc2c(N)nc3ccccc3c21 | Sigma non-opioid intracellular receptor 1 (SIGMAR1, Homo sapiens, UniProt Q99720) | ligand displacement, radioligand | 10 µM | 15% |
| CCOC(=O)c1ccc(OC(=O)CCCCCNC(=N)N)cc1 | MALT1 | enzyme activity, inhibitor | 10 µM | 46% |
| Cn1cc(-c2cc(F)cc(N3CCn4c(cc5c4CCCC5)C3=O)c2CO)cc(Nc2ccc(N3CCN(C4COC4)CC3)cn2)c1=O | Sphingosine kinase 1 (SPHK1, Homo sapiens, UniProt Q9NYA1) | enzyme activity, inhibitor | 0.1 µM | 4% |
| C#Cc1n[nH]c2c(-c3cn(C(C)c4ccccn4)c(=O)[nH]c3=O)cc(F)cc12 (centres unmarked) | Aurora kinase B (AURKB, Homo sapiens, UniProt Q96GD4) | enzyme activity, inhibitor | 1 µM | 6.7% |
| [H]/N=C(/N)c1ccc(NCc2nc3cc(C(=O)N(CCC(=O)O)c4ccccn4)ccc3n2C)cc1 | Vitamin K-dependent protein C (PROC, Homo sapiens, UniProt P04070) | enzyme activity, inhibitor | 2 µM | 43% |
| OC[C@@]12C[C@@H]1[C@@H](n1cnc3c(NC(C4CCCC4)C4CCCC4)nc(Cl)nc31)[C@H](O)[C@@H]2O | HTR2A | ligand displacement, radioligand | 10 µM | 22% |
| CC(C)N1CCC[C@H]1CNC(=O)c1cn(C2CCCC2)c(=O)c2c1c1ccccc1n2C | EDNRA | ligand displacement, radioligand | 10 µM | 11% |
| CC(C)[C@H](NC(=O)OCc1ccccc1)C(=O)N[C@@H](CCCN=C(N)N)C(=O)N1CCC[C@H]1C(=O)N[C@@H](CCCN=C(N)N)C(=O)CF | MALT1 | enzyme activity, inhibitor | 1 nM | 9% |
| COc1ccc(S(=O)(=O)N2CCCCC2)cc1C | EDNRA | ligand displacement, radioligand | 10 µM | < 30% |
| OC[C@@]12C[C@@H]1[C@@H](n1cnc3c(NC(C4CCCC4)C4CCCC4)nc(Cl)cc31)[C@H](O)[C@@H]2O | HTR2A | ligand displacement, radioligand | 10 µM | 1% |
| COCc1c(-c2cc3cc(C)cc(OC)c3s2)c2c(N)ncnn2c1CN1CCNC(=O)C1 | EDNRA | ligand displacement, radioligand | 10 µM | 12% |
| CCN(CC)CCCC[C@H](NC(=O)[C@H](CC(C)C)NC(=O)[C@H](C)NC(=O)[C@H](Cc1ccccc1)NC(=O)c1ccc(C(C)(C)C)cc1)C(=O)N[C@@H](CO)C(=O)OC | Cannabinoid receptor 1 (CNR1, Homo sapiens, UniProt P21554) | ligand displacement, radioligand | 10 µM | -13% |
| COc1cc(Nc2ncc(F)c(Nc3ccc4c(n3)NC(=O)C(C)(C)O4)n2)cc(OC)c1OC | Serine/threonine-protein kinase VRK2 (VRK2, Homo sapiens, UniProt Q86Y07) | binding | 10 µM | 0% |
| N=C(N)c1ccc2cc(OC(=O)c3ccc(N=C(N)N)cc3)ccc2c1 | MALT1 | enzyme activity, inhibitor | 10 µM | 49% |
| CC(C)=CCC[C@]1(C)C=Cc2c(O)c3c(c(CC=C(C)C)c2O1)O[C@]12C(=C[C@@H]4C[C@H]1C(C)(C)O[C@@]2(C/C=C(/C)C(=O)O)C4=O)C3=O | Histone-lysine N-methyltransferase EHMT1 (EHMT1, Homo sapiens, UniProt Q9H9B1) | cell-free assay | 10 µM | -8% |
| O=C(Nc1cccnn1)N1CCN([C@@H]2CCOc3cc(C(F)(F)F)ccc32)CC1 | PDE5A | enzyme activity, inhibitor | 20 µM | 5% |
| c1ccc(C(NCCNC(c2ccccc2)c2ccccc2)c2ccccc2)cc1 | PDE5A | enzyme activity, inhibitor | 10 µM | 0% |
